Reference: ChEMBL document CHEMBL4765302, “Design, synthesis and biological evaluation of novel histone deacetylase1/2 (HDAC1/2) and cyclin-dependent Kinase2 (CDK2) dual inhibitors against malignant cancer” (Eur J Med Chem, 2020)

What was measured:
HepG2 [1] = experiment: Antiproliferative activity against human HepG2 cells assessed as reduction in cell growth at 8 uM incubated for 72 hrs by CCK-8 assay relative to control; type: functional
HCT-116 [2] = experiment: Antiproliferative activity against human HCT-116 cells assessed as reduction in cell growth at 2 uM incubated for 72 hrs by CCK-8 assay relative to control; type: functional
HCT-116 [3] = experiment: Antiproliferative activity against human HCT-116 cells assessed as reduction in cell growth at 8 uM incubated for 72 hrs by CCK-8 assay relative to control; type: functional
HeLa [4] = experiment: Antiproliferative activity against human HeLa cells assessed as reduction in cell growth incubated for 72 hrs by CCK-8 assay; type: functional, cell-based
How it was run: (§1)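 IC50 by CCK-8 assay across five solid-tumour lines (HCT116, HepG2, H460, HeLa, A375). Run only for compounds chosen after the single-concentration screen, with CS055 and roscovitine as references.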

A-375 [5] = experiment: Antiproliferative activity against human A-375 cells assessed as reduction in cell growth incubated for 72 hrs by CCK-8 assay; type: functional, cell-based; conditions: A-375, 72 h; how it was run: as §1
NCI-H460 [6] = experiment: Antiproliferative activity against human H460 cells assessed as reduction in cell growth at 8 uM incubated for 72 hrs by CCK-8 assay relative to control; type: functional
NCI-H460 [7] = experiment: Antiproliferative activity against human H460 cells assessed as reduction in cell growth at 2 uM incubated for 72 hrs by CCK-8 assay relative to control; type: functional
Histone deacetylase 1 = Histone deacetylase 1 (Homo sapiens, UniProt Q13547); experiment: Inhibition of recombinant human HDAC1 at 10 uM using SIRT1 as substrate incubated for 10 mins followed by substrate addition and measured after 30 mins by fluorescence based assay relative to control; conditions: time 40.0 min
How it was run: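 Enzyme inhibition of HDAC1 measured at a single concentration of 10 µM, tested alongside the cell-growth screen.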

HCT-116 [8] = experiment: Antiproliferative activity against human HCT-116 cells assessed as reduction in cell growth incubated for 72 hrs by CCK-8 assay; type: functional, cell-based; conditions: HCT-116, 72 h; how it was run: as §1
NCI-H460 [9] = experiment: Antiproliferative activity against human NCI-H460 cells assessed as reduction in cell growth incubated for 72 hrs by CCK-8 assay; type: functional, cell-based; conditions: NCI-H460, 72 h; how it was run: as §1
HepG2 [10] = experiment: Antiproliferative activity against human HepG2 cells assessed as reduction in cell growth at 2 uM incubated for 72 hrs by CCK-8 assay relative to control; type: functional
HepG2 [11] = experiment: Antiproliferative activity against human HepG2 cells assessed as reduction in cell growth incubated for 72 hrs by CCK-8 assay; type: functional, cell-based; conditions: HepG2, 72 h; how it was run: as §1
A-375 [12] = experiment: Induction of apoptosis in human A-375 cells assessed as late apoptotic cells at 2 uM incubated for 48 hrs by annexin V-FITC and PI staining based flow cytometry (reference value: 2.24 %); type: functional
HCT-116 [13] = experiment: Induction of apoptosis in human HCT-116 cells assessed as necrotic cells at 2 uM incubated for 48 hrs by annexin V-FITC and PI staining based flow cytometry (reference value: 0.124 %); type: functional
HCT-116 [14] = experiment: Induction of apoptosis in human HCT-116 cells assessed as viable cells at 2 uM incubated for 48 hrs by annexin V-FITC and PI staining based flow cytometry (reference value: 93.9 %); type: functional; conditions: read-out: Activity
NCI-H460 [15] = experiment: Induction of apoptosis in human NCI-H460 cells assessed as late apoptotic cells at 2 uM incubated for 48 hrs by annexin V-FITC and PI staining based flow cytometry (reference value: 6.11 %); type: functional
A-375 [16] = experiment: Induction of apoptosis in human A-375 cells assessed as early apoptotic cells at 2 uM incubated for 48 hrs by annexin V-FITC and PI staining based flow cytometry (reference value: 1.34 %); type: functional
A-375 [17] = experiment: Induction of apoptosis in human A-375 cells assessed as viable cells at 2 uM incubated for 48 hrs by annexin V-FITC and PI staining based flow cytometry (reference value: 96.3 %); type: functional; conditions: read-out: Activity
HeLa [18] = experiment: Induction of apoptosis in human HeLa cells assessed as late apoptotic cells at 2 uM incubated for 48 hrs by annexin V-FITC and PI staining based flow cytometry (reference value: 0.870 %); type: functional
NCI-H460 [19] = experiment: Induction of apoptosis in human NCI-H460 cells assessed as necrotic cells at 2 uM incubated for 48 hrs by annexin V-FITC and PI staining based flow cytometry (reference value: 0.632 %); type: functional
HeLa [20] = experiment: Induction of apoptosis in human HeLa cells assessed as early apoptotic cells at 2 uM incubated for 48 hrs by annexin V-FITC and PI staining based flow cytometry (reference value: 0.528 %); type: functional
NCI-H460 [21] = experiment: Induction of apoptosis in human NCI-H460 cells assessed as early apoptotic cells at 2 uM incubated for 48 hrs by annexin V-FITC and PI staining based flow cytometry (reference value: 2.88 %); type: functional
HeLa [22] = experiment: Induction of apoptosis in human HeLa cells assessed as necrotic cells at 2 uM incubated for 48 hrs by annexin V-FITC and PI staining based flow cytometry (reference value: 0.124 %); type: functional
HCT-116 [23] = experiment: Induction of apoptosis in human HCT-116 cells assessed as late apoptotic cells at 2 uM incubated for 48 hrs by annexin V-FITC and PI staining based flow cytometry (reference value: 1.88 %); type: functional
A-375 [24] = experiment: Induction of apoptosis in human A-375 cells assessed as necrotic cells at 2 uM incubated for 48 hrs by annexin V-FITC and PI staining based flow cytometry (reference value: 0.139 %); type: functional
HeLa [25] = experiment: Induction of apoptosis in human HeLa cells assessed as viable cells at 2 uM incubated for 48 hrs by annexin V-FITC and PI staining based flow cytometry (reference value: 98.5 %); type: functional; conditions: read-out: Activity
NCI-H460 [26] = experiment: Induction of apoptosis in human NCI-H460 cells assessed as viable cells at 2 uM incubated for 48 hrs by annexin V-FITC and PI staining based flow cytometry (reference value: 90.4 %); type: functional; conditions: read-out: Activity
Histone deacetylase 2 = Histone deacetylase 2 (Homo sapiens, UniProt Q92769); experiment: Inhibition of recombinant human HDAC2 using FLUOR-DE-LYS-Green as substrate incubated for 10 mins followed by substrate addition and measured after 30 mins by fluorescence based assay
How it was run: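 IC50 values reported as means of at least two separate determinations, expressed as mean ±SD.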

HCT-116 [27] = experiment: Induction of apoptosis in human HCT-116 cells assessed as early apoptotic cells at 2 uM incubated for 48 hrs by annexin V-FITC and PI staining based flow cytometry (reference value: 4.14 %); type: functional

Histone deacetylase 1, sequence (Q13547 whole entry): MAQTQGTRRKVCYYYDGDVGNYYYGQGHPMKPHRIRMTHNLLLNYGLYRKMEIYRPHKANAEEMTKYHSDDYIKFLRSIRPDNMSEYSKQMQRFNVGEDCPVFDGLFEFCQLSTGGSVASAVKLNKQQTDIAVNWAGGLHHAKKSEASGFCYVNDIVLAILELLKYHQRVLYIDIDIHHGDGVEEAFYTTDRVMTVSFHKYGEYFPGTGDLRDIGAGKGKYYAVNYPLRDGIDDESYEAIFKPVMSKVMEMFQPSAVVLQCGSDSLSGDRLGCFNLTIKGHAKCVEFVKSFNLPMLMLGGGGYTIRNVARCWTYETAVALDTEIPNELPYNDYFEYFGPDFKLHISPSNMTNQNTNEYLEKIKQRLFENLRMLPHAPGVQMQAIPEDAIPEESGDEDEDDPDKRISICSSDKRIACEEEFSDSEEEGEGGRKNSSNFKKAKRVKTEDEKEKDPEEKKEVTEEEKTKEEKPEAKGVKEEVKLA
Histone deacetylase 2, sequence (Q92769 whole entry): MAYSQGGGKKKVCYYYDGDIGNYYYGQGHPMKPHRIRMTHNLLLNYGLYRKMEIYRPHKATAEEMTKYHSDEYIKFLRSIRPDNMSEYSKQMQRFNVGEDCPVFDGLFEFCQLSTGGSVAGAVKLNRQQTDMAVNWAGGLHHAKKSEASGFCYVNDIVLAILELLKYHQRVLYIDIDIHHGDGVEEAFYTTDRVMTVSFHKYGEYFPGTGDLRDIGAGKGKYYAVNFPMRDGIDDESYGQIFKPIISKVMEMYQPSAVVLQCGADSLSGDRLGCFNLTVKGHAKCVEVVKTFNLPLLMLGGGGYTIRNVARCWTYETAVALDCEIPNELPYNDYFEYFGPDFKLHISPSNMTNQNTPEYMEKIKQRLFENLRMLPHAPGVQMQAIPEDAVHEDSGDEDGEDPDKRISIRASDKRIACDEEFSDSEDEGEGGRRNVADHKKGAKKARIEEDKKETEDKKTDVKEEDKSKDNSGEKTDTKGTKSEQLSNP

Structure (SMILES)	inhibition at 8 µM (HepG2 [1])	inhibition at 2 µM (HCT-116 [2])	inhibition at 8 µM (HCT-116 [3])	IC50 (HeLa [4])	IC50 (A-375 [5])	inhibition at 8 µM (NCI-H460 [6])	inhibition at 2 µM (NCI-H460 [7])	inhibition (Histone deacetylase 1)	IC50 (HCT-116 [8])	IC50 (NCI-H460 [9])	inhibition at 2 µM (HepG2 [10])	IC50 (HepG2 [11])	further results
CN1CCN(c2nc(Cl)nc3c2ncn3Cc2ccc(C(=O)Nc3ccccc3N)cc2)CC1	75%	71.6%	72.8%	1.17 µM	1.6 µM	55%	13.4%	80.5%	0.31 µM	6.16 µM	60.4%	2.01 µM	–
Nc1ccccc1NC(=O)c1ccc(Cn2cnc3c(Nc4ccccc4)nc(Cl)nc32)cc1	74.8%	71.4%	83.5%	2.92 µM	2.8 µM	77.8%	42.7%	84%	1.07 µM	5.74 µM	49.6%	4.18 µM	–
Nc1ccccc1NC(=O)c1ccc(Cn2cnc3c(N4CCOCC4)nc(Cl)nc32)cc1	71.3%	77.7%	80.7%	2.03 µM	2.68 µM	47%	5.05%	93.2%	0.45 µM	6.09 µM	56.9%	2.82 µM	–
Nc1ccc(F)cc1NC(=O)c1ccc(CNC(=O)/C=C/c2cccnc2)cc1	40.6%	65.7%	73.4%	11 µM	6.72 µM	38.2%	1.73%	–	1.49 µM	13.3 µM	8.36%	11.7 µM	Activity (A-375 [12]): 49.5%; Activity (HCT-116 [13]): 0.985%; viability at 2 µM (HCT-116 [14]): 41.3%; Activity (NCI-H460 [15]): 15.1%; Activity (A-375 [16]): 14.2%; viability at 2 µM (A-375 [17]): 34.5%; Activity (HeLa [18]): 1.04%; Activity (NCI-H460 [19]): 0.543%; Activity (HeLa [20]): 0.555%; Activity (NCI-H460 [21]): 14.7%; Activity (HeLa [22]): 0.103%; Activity (HCT-116 [23]): 3.12%; Activity (A-375 [24]): 1.73%; viability at 2 µM (HeLa [25]): 98.3%; viability at 2 µM (NCI-H460 [26]): 69.6%; IC50 (Histone deacetylase 2): 0.0665 µM; Activity (HCT-116 [27]): 54.6%
CCC(C)n1cnc2c(NCc3ccc(C(=O)Nc4ccccc4N)cc3)nc(Cl)nc21 (stereo unspecified)	65%	74.6%	75.1%	3.03 µM	2.88 µM	67.7%	47.3%	94.7%	0.72 µM	4.94 µM	45%	2.99 µM	–
CC1CCN(c2nc(Cl)nc3c2ncn3Cc2ccc(C(=O)Nc3ccccc3N)cc2)CC1	65.3%	70.9%	78.6%	4.5 µM	4.24 µM	40.9%	11.8%	75.3%	0.95 µM	7.4 µM	1.22%	5.18 µM	–
CC(C)n1cnc2c(NCc3ccc(C(=O)Nc4ccccc4N)cc3)nc(Cl)nc21	74.4%	73.2%	76%	2.13 µM	2.17 µM	80.5%	54.1%	89.7%	0.8 µM	3.41 µM	63.8%	3.32 µM	–
Nc1ccccc1NC(=O)c1ccc(Cn2cnc3c(Nc4cccc(Cl)c4)nc(Cl)nc32)cc1	66.7%	56.2%	78.4%	11.3 µM	6.08 µM	67%	10.3%	61.3%	2.34 µM	6.58 µM	29.9%	9.8 µM	–
Nc1ccccc1NC(=O)c1ccc(Cn2cnc3c(NCc4ccccc4)nc(Cl)nc32)cc1	62.8%	68.3%	78.3%	6.77 µM	5.83 µM	61.2%	44.7%	76%	1.06 µM	11.2 µM	7.55%	7.72 µM	–
Nc1ccccc1NC(=O)c1ccc(CNc2nc(Cl)nc3c2ncn3C2CCCC2)cc1	74.9%	75.6%	80.6%	3.02 µM	2.79 µM	57.4%	–	90.9%	0.85 µM	5.78 µM	54.7%	3.43 µM	–
Nc1ccccc1NC(=O)/C=C/c1ccc(Cn2cnc3c(N4CCOCC4)nc(Cl)nc32)cc1	40.9%	17.8%	55.4%	–	–	37.9%	1.24%	25.7%	–	–	19%	–	–
CC[C@H](CO)Nc1nc(NCc2ccccc2)c2ncn(C(C)C)c2n1 [SELICICLIB]	22.1%	23.5%	29.1%	11.2 µM	11.8 µM	15.6%	7.73%	–	6.76 µM	11.9 µM	12%	8.53 µM	Activity (A-375 [12]): 42.3%; Activity (HCT-116 [13]): 0.24%; viability at 2 µM (HCT-116 [14]): 11.6%; Activity (NCI-H460 [15]): 36%; Activity (A-375 [16]): 7.03%; viability at 2 µM (A-375 [17]): 50.5%; Activity (HeLa [18]): 7.16%; Activity (NCI-H460 [19]): 3.09%; Activity (HeLa [20]): 4.04%; Activity (NCI-H460 [21]): 14%; Activity (HeLa [22]): 0.424%; Activity (HCT-116 [23]): 4.24%; Activity (A-375 [24]): 0.189%; viability at 2 µM (HeLa [25]): 88.4%; viability at 2 µM (NCI-H460 [26]): 47%; Activity (HCT-116 [27]): 83.9%
Nc1ccccc1NC(=O)c1ccc(Cn2cnc3c(Nc4ccc(-c5ccccn5)cc4)nc(Cl)nc32)cc1	41.2%	69.5%	73.7%	> 20 µM	18.5 µM	30.8%	18.1%	43.9%	1.25 µM	18.4 µM	11.5%	30.1 µM	–
